ChEMBL document CHEMBL1142636 (2000)
The source made the active and inactive calls. No cut-off for these calls is given here.

How the values were obtained:
SK-MEL-2 = test: Growth inhibition of human SK-MEL-2 cells; type: functional
Method in brief: (§1)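 Tested at the NCI in its human disease-oriented in vitro screen of 60 tumour cell lines, following the Monks et al. methods. Activity is expressed as GI50, given as log molar values.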

SK-OV-3 = test: Growth inhibition of human SK-OV-3 cells; type: functional; method in brief: as §1
SF-539 = test: Growth inhibition of human SF539 cells; type: functional; method in brief: as §1
HOP-62 = test: Growth inhibition of human HOP62 cells; type: functional
NCI-H322M = test: Growth inhibition of human NCI-H322M cells; type: functional
HCT-15 = test: Growth inhibition of human HCT15 cells; type: functional
Hs-578T = test: Growth inhibition of human HS578T cells; type: functional
A498 = test: Growth inhibition of human A498 cells; type: functional
HT-29 = test: Growth inhibition of human HT29 cells; type: functional
U-251 = test: Growth inhibition of human U251 cells; type: functional; method in brief: as §1
HL-60(TB) = test: (§2) Growth inhibition of human HL60(TB) cells; type: functional
A549 = test: Growth inhibition of human A549 cells; type: functional
RPMI8266 = test: (§3) Growth inhibition of human RPMI8266 cells; type: functional
SNB-19 = test: Growth inhibition of human SNB19 cells; type: functional; method in brief: as §1
SR = test: Growth inhibition of human SR cells; type: functional; method in brief: as §1
HOP-18 = test: Growth inhibition of human HOP18 cells; type: functional
M14 = test: Growth inhibition of human M14 cells; type: functional
NCI/ADR-RES = test: (§4) Growth inhibition of human MCF7/ADR-RES cells; type: functional
IGROV-1 = test: Growth inhibition of human IGROV1 cells; type: functional
OVACR3 = test: (§5) Growth inhibition of human […] cells; type: functional
UO-31 = test: Growth inhibition of human UO31 cells; type: functional; method in brief: as §1
OVACR4 = test: (§6) Growth inhibition of human OVACR4 cells; type: functional
LOX IMVI = test: Growth inhibition of human LOX IMVI cells; type: functional
MCF7 = test: Growth inhibition of human MCF7 cells; type: functional
RXF 393 = test: Growth inhibition of human […] cells; type: functional
LXFL 529 = test: (§7) Growth inhibition of human LXFL529 cells; type: functional
MDA-MB-435 = test: Growth inhibition of human MDA-MB-435 cells; type: functional
DMS144 = test: (§8) Growth inhibition of human DMS144 cells; type: functional
DMS-273 = test: Growth inhibition of human DMS273 cells; type: functional
ACHN = test: Growth inhibition of human ACHN cells; type: functional
PC-3 = test: Growth inhibition of human PC3 cells; type: functional
T47D = test: Growth inhibition of human T47D cells; type: functional; method in brief: as §1
DU-145 = test: Growth inhibition of human DU145 cells; type: functional
SK-MEL-28 = test: Growth inhibition of human SK-MEL-28 cells; type: functional; method in brief: as §1
NCI-H23 = test: Growth inhibition of human NCI-H23 cells; type: functional
HOP-92 = test: Growth inhibition of human HOP92 cells; type: functional
Malme-3M = test: Growth inhibition of human MALME-3M cells; type: functional
EKVX = test: Growth inhibition of human EKVX cells; type: functional
SW-620 = test: Growth inhibition of human SW620 cells; type: functional; method in brief: as §1
NCI-H226 = test: Growth inhibition of human NCI-H226 cells; type: functional
786-0 = test: Growth inhibition of human 786-0 cells; type: functional
TK-10 = test: Growth inhibition of human TK10 cells; type: functional; method in brief: as §1
CCRF-CEM = test: Growth inhibition of human CCRF-CEM cells; type: functional
SNB-75 = test: Growth inhibition of human SNB75 cells; type: functional; method in brief: as §1
COLO 205 = test: Growth inhibition of human COLO205 cells; type: functional
KM12 = test: Growth inhibition of human KM12 cells; type: functional
M19-MEL = test: Growth inhibition of human M19-MEL cells; type: functional
XF498 = test: Growth inhibition of human XF498 cells; type: functional; method in brief: as §1
UACC-257 = test: Growth inhibition of human UACC257 cells; type: functional; method in brief: as §1
MDA-N = test: Growth inhibition of human MDA-N cells; type: functional
SF-295 = test: Growth inhibition of human SF295 cells; type: functional; method in brief: as §1
SN12C = test: Growth inhibition of human SN12C cells; type: functional; method in brief: as §1
NCI-H522 = test: Growth inhibition of human NCI-H522 cells; type: functional
SF-268 = test: Growth inhibition of human SF268 cells; type: functional; method in brief: as §1
NCI-H460 = test: Growth inhibition of human NCI-H460 cells; type: functional
BT-549 = test: Growth inhibition of human BT549 cells; type: functional
DLD-1 = test: Growth inhibition of human DLD1 cells; type: functional
MDA-MB-231 = test: Growth inhibition of human MDA-MB-231 cells; type: functional
K562 = test: Growth inhibition of human K562 cells; type: functional
HCT-116 = test: Growth inhibition of human HCT116 cells; type: functional
CAKI-1 = test: Growth inhibition of human CAKI1 cells; type: functional
UACC-62 = test: Growth inhibition of human UACC62 cells; type: functional; method in brief: as §1
HCC 2998 = test: Growth inhibition of human HCC2998 cells; type: functional
MOLT-4 = test: Growth inhibition of human MOLT4 cells; type: functional
OVACR8 = test: (§9) Growth inhibition of human OVACR8 cells; type: functional
OVACR5 = test: (§10) Growth inhibition of human OVACR5 cells; type: functional
KM-20L2 = test: Growth inhibition of human KM20L2 cells; type: functional
SK-MEL-5 = test: Growth inhibition of human SK-MEL-5 cells; type: functional; method in brief: as §1
[1] = as §2; type: functional, HL-60(TB); details: HL-60, read-out: pLC50 (the source's name) (converted)
[2] = as §3; type: functional; details: read-out: pLC50 (the source's name) (converted)
[3] = as §4; type: functional; details: NCI/ADR-RES, read-out: pLC50 (the source's name) (converted)
[4] = as §5; type: functional; details: read-out: pLC50 (the source's name) (converted)
[5] = as §6; type: functional; details: read-out: pLC50 (the source's name) (converted)
[6] = as §7; type: functional; details: LXFL 529
[7] = as §8; type: functional
[8] = as §9; type: functional; details: read-out: pLC50 (the source's name) (converted)
[9] = as §10; type: functional; details: read-out: pLC50 (the source's name) (converted)
[10] = read-out: pLC50 (the source's name) (converted)

SMILES: COc1ccc2c([nH]c3c(O)c(-c4c(C)cc5c([nH]c6c(CC=C(C)C)c(OC)ccc65)c4O)c(C)cc32)c1CC=C(C)C
- Activity (SK-MEL-2): inactive
- Activity (SK-OV-3): inactive
- Activity (SF-539): inactive
- Activity (HOP-62): inactive
- Activity (NCI-H322M): inactive
- Activity (HCT-15): inactive
- Activity (Hs-578T): inactive
- Activity (A498): inactive
- Activity (HT-29): inactive
- Activity (U-251): inactive
- Activity (HL-60(TB)): inactive
- Activity (A549): inactive
- Activity (RPMI8266): inactive
- Activity (SNB-19): inactive
- Activity (SR): inactive
- Activity (HOP-18): inactive
- Activity (M14): inactive
- Activity (NCI/ADR-RES): inactive
- Activity (IGROV-1): inactive
- Activity (OVACR3): inactive
- Activity (UO-31): inactive
- Activity (OVACR4): inactive
- Activity (LOX IMVI): inactive
- Activity (MCF7): inactive
- Activity (RXF 393): inactive
- Activity (LXFL 529): inactive
- Activity (MDA-MB-435): inactive
- Activity (DMS144): inactive
- Activity (DMS-273): inactive
- Activity (ACHN): inactive
- Activity (PC-3): inactive
- Activity (T47D): inactive
- Activity (DU-145): inactive
- Activity (SK-MEL-28): inactive
- Activity (NCI-H23): inactive
- Activity (HOP-92): inactive
- Activity (Malme-3M): inactive
- Activity (EKVX): inactive
- Activity (SW-620): inactive
- Activity (NCI-H226): inactive
- Activity (786-0): inactive
- Activity (TK-10): inactive
- Activity (CCRF-CEM): inactive
- Activity (SNB-75): inactive
- Activity (COLO 205): inactive
- Activity (KM12): inactive
- Activity (M19-MEL): inactive
- Activity (XF498): inactive
- Activity (UACC-257): inactive
- Activity (MDA-N): inactive
- Activity (SF-295): inactive
- Activity (SN12C): inactive
- Activity (NCI-H522): inactive
- Activity (SF-268): inactive
- Activity (NCI-H460): inactive
- Activity (BT-549): inactive
- Activity (DLD-1): inactive
- Activity (MDA-MB-231): inactive
- Activity (K562): inactive
- Activity (HCT-116): inactive
- Activity (CAKI-1): inactive
- Activity (UACC-62): inactive
- Activity (HCC 2998): inactive
- Activity (MOLT-4): inactive
- Activity (OVACR8): inactive
- Activity (OVACR5): inactive
- Activity (KM-20L2): inactive
- Activity (SK-MEL-5): inactive

SMILES: Cc1cc2c3ccccc3n3c2c2c1O[C@@]1(C)CC[C@H]([C@@H]2C1)C3(C)C
- CC50 (SK-MEL-2; [10]): > 25.1 µM
- CC50 (SK-OV-3; [10]): > 25.1 µM
- CC50 (SF-539; [10]): > 25.1 µM
- LC50 (HOP-62): > 25.1 µM
- LC50 (NCI-H322M): > 25.1 µM
- CC50 (HCT-15; [10]): > 25.1 µM
- CC50 (Hs-578T; [10]): > 25.1 µM
- CC50 (A498; [10]): > 25.1 µM
- LC50 (HT-29): > 25.1 µM
- CC50 (U-251; [10]): > 25.1 µM
- CC50 [1]: > 25.1 µM
- LC50 (A549): > 25.1 µM
- CC50 [2]: > 25.1 µM
- CC50 (SNB-19; [10]): > 25.1 µM
- LC50 (SR): > 25.1 µM
- CC50 (HOP-18; [10]): > 25.1 µM
- CC50 (M14; [10]): > 25.1 µM
- CC50 [3]: > 25.1 µM
- CC50 (IGROV-1; [10]): > 25.1 µM
- CC50 [4]: > 25.1 µM
- CC50 (UO-31; [10]): > 25.1 µM
- CC50 [5]: > 25.1 µM
- CC50 (LOX IMVI; [10]): > 25.1 µM
- CC50 (MCF7; [10]): > 25.1 µM
- CC50 (RXF 393; [10]): > 25.1 µM
- LC50 [6]: > 25.1 µM
- LC50 (MDA-MB-435): > 25.1 µM
- LC50 [7]: > 25.1 µM
- LC50 (DMS-273): > 25.1 µM
- CC50 (ACHN; [10]): > 25.1 µM
- CC50 (PC-3; [10]): > 25.1 µM
- LC50 (T47D): > 25.1 µM
- CC50 (DU-145; [10]): > 25.1 µM
- CC50 (SK-MEL-28; [10]): > 25.1 µM
- LC50 (NCI-H23): > 25.1 µM
- CC50 (HOP-92; [10]): > 25.1 µM
- CC50 (Malme-3M; [10]): > 25.1 µM
- CC50 (EKVX; [10]): > 25.1 µM
- LC50 (SW-620): > 25.1 µM
- LC50 (NCI-H226): > 25.1 µM
- CC50 (786-0; [10]): > 25.1 µM
- CC50 (TK-10; [10]): > 25.1 µM
- LC50 (CCRF-CEM): > 25.1 µM
- CC50 (SNB-75; [10]): > 25.1 µM
- LC50 (COLO 205): > 25.1 µM
- CC50 (KM12; [10]): > 25.1 µM
- CC50 (M19-MEL; [10]): > 25.1 µM
- CC50 (XF498; [10]): > 25.1 µM
- CC50 (UACC-257; [10]): > 25.1 µM
- CC50 (MDA-N; [10]): > 25.1 µM
- CC50 (SF-295; [10]): > 25.1 µM
- CC50 (SN12C; [10]): > 25.1 µM
- CC50 (NCI-H522; [10]): > 25.1 µM
- LC50 (SF-268): > 25.1 µM
- LC50 (NCI-H460): > 25.1 µM
- LC50 (BT-549): > 25.1 µM
- LC50 (DLD-1): > 25.1 µM
- CC50 (MDA-MB-231; [10]): > 25.1 µM
- LC50 (K562): > 25.1 µM
- CC50 (HCT-116; [10]): > 25.1 µM
- CC50 (CAKI-1; [10]): > 25.1 µM
- CC50 (UACC-62; [10]): > 25.1 µM
- LC50 (HCC 2998): > 25.1 µM
- LC50 (MOLT-4): > 25.1 µM
- CC50 [8]: > 25.1 µM
- CC50 [9]: > 25.1 µM
- CC50 (KM-20L2; [10]): > 25.1 µM
- CC50 (SK-MEL-5; [10]): > 25.1 µM
